Laboratory results: ChEMBL document CHEMBL1138812, “Synthesis and antiviral evaluation of polyhalogenated imidazole nucleosides: dimensional analogues of 2,5,6-trichloro-1-(beta-D-ribofuranosyl)benzimidazole” (J Med Chem, 2004)

Experiments:
[1] = system: KB; assay: Concentration required to inhibit KB cell line growth was determined by crystal violet staining method; assay type: functional, cell-based; conditions: Homo sapiens
Summary of the method: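 KB cells, 3000–5000 per well, incubated overnight at 37 °C, then compound added at six to eight concentrations in quadruplicate. Grown 48 h at 37 °C under CO2 (two population doublings), fixed in 95% ethanol, stained with 0.1% crystal violet, dye eluted with acidified ethanol, absorbance 570 nm. IC50 taken from linear regression of percent inhibition against log concentration.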

[2] = system: Human betaherpesvirus 5; assay: Concentration required to inhibit plaque formation in human cytomegalovirus cultures was determined; assay type: functional, organism-based
Summary of the method: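 HFF monolayers infected with about 100 pfu/cm² of HCMV Towne strain (plaque-purified P₀). After adsorption, compound (10 mg/mL DMSO stock, diluted in medium) added at four to eight concentrations in duplicate wells. After 7–10 days at 37 °C, cells fixed and stained with crystal violet and plaques counted microscopically. Percent plaque reduction versus drug-free wells, IC50 by regression against log concentration.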

[3] = system: HFF; assay: Concentration required to inhibit stationary human HFF cell line growth was determined by microscopy examination; assay type: functional, cell-based
Summary of the method: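 Toxicity judged by microscopic inspection of uninfected stationary HFF cells in the HCMV plaque assay, scored at the time plaques were counted. Results come from duplicate experiments. IC50 from linear regression of percent inhibition against log concentration.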

[4] = system: Human alphaherpesvirus 1; assay: Inhibitory activity against herpes simplex virus type-1 cultures was determined by ELISA assay; assay type: functional, organism-based
Summary of the method: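 BSC-1 cells, 10000 per well in MEM(E) with 10% calf serum, incubated overnight at 37 °C. Drug added in quadruplicate with HSV-1 (KOS) at 100 pfu/well and incubated 3 days at 37 °C. Plates blocked, probed with HRP-conjugated rabbit anti-HSV-1 and developed with TMB; reaction stopped with H2SO4 and read at 450/570 nm. Percent absorbance reduction versus virus-only wells, IC50 by regression.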

| IC50 [1] [µM] | IC50 [2] [µM] | IC50 [4] [µM] | Compound | IC50 [3] [µM] |
| --- | --- | --- | --- | --- |
| > 100 | > 100 | > 100 | OCC1OC(n2c(Br)nc(Cl)c2Cl)[C@@H](O)C1O (some centres not stated) | > 100 |
| 25 | > 100 | 35 | OCCOCn1c(Cl)nc(Cl)c1Cl | 45 |
| > 100 | > 100 | > 100 | OCCOCn1c(Br)nc(Cl)c1Cl | > 100 |
| 25 | > 100 | 30 | OCC(CO)OCn1c(Cl)nc(Cl)c1Cl | > 100 |
| 90 | 32 | > 100 | OCC1OC(n2c(Br)nc(Br)c2Br)[C@@H](O)C1O (some centres not stated) | > 100 |
| > 100 | > 100 | > 100 | OCCOCn1c(Br)nc(Br)c1Br | > 100 |
|  | 30 |  | Clc1nc(Cl)c(Cl)[nH]1 | 75 |
| > 100 | > 100 | > 100 | OC[C@H]1O[C@@H](n2c(Br)nc(Cl)c2Cl)[C@H](O)[C@@H]1O | > 100 |
| 65 | 30 | 60 | OC[C@H]1O[C@@H](n2c(Br)nc(Br)c2Br)[C@H](O)[C@@H]1O | 100 |
| > 100 | > 100 | > 100 | OC[C@H]1O[C@@H](n2c(Cl)nc(Cl)c2Cl)[C@H](O)[C@@H]1O | > 100 |
| > 100 | > 100 | 50 | OC[C@H]1O[C@@H](n2c(Cl)nc(Cl)c2Cl)[C@H](O)[C@H]1O | > 100 |
| > 100 | > 100 | > 100 | OC[C@H]1O[C@@H](n2c(Br)nc(Cl)c2Cl)[C@H](O)[C@H]1O | > 100 |
| > 100 | > 100 | > 100 | OC[C@H]1O[C@@H](n2c(Br)nc(Br)c2Br)[C@H](O)[C@H]1O | > 100 |
| > 100 | > 100 | > 100 | OCC(CO)OCn1c(Br)nc(Cl)c1Cl | > 100 |
|  | 41 |  | Clc1nc(Br)[nH]c1Cl | > 100 |
| > 100 | > 100 | > 100 | OCC(CO)OCn1c(Br)nc(Br)c1Br | > 100 |
|  | 37 |  | Brc1nc(Br)c(Br)[nH]1 | 75 |
| > 100 |  |  | OC[C@H]1O[C@@H](n2c(Cl)nc3cc(Cl)c(Cl)cc32)[C@H](O)[C@@H]1O |  |
| > 100 | > 100 | > 100 | OC[C@H]1OC(n2cnc(Br)c2Br)[C@H](O)[C@@H]1O (some centres not stated) | > 100 |
| > 100 | > 100 | > 100 | OC[C@H]1OC(n2cnc(Cl)c2Cl)[C@H](O)[C@@H]1O (some centres not stated) | > 100 |
|  | 2 |  | OC[C@H]1OC(n2c(Cl)nc3cc4cc(Cl)c(Cl)cc4cc32)[C@H](O)[C@@H]1O (some centres not stated) |  |

| Compound | IC50 [1] [µM] | IC50 [2] [µM] | IC50 [4] [µM] | IC50 [3] [µM] |
| --- | --- | --- | --- | --- |
| OC[C@H]1O[C@@H](n2cnc3cc(Cl)c(Cl)cc32)[C@@H](O)[C@H]1O | 36 | 42 | 30 | 24 |
| OC[C@H]1O[C@@H](n2c(Br)nc3cc(Cl)c(Cl)cc32)[C@H](O)[C@@H]1O | > 100 | 0.7 |  |  |
| OC[C@H]1OC(n2c(Cl)nc3cc4cc(Cl)c(Cl)cc4nc32)[C@H](O)[C@@H]1O (some centres not stated) |  | 18 | 90 |  |
| OC[C@H]1OC(n2c(Cl)nc3nc4cc(Cl)c(Cl)cc4cc32)[C@H](O)[C@@H]1O (some centres not stated) |  | 2 | 70 |  |
